Activity calls are given as the source filed them. The rule behind the calls is not given here.
Legend:
[1] = biological target: T1, C-C chemokine receptor type 4 (Homo sapiens, UniProt P51679); experiment: Antagonist activity at human CCR4 expressed in rat chem-5 cells assessed as inhibition of CCL22-induced calcium flux measured at 2.5 secs time interval for 45 secs by calcium 6 dye-based FLIPR assay; format: functional, cell-based
T1 sequence (P51679 whole entry): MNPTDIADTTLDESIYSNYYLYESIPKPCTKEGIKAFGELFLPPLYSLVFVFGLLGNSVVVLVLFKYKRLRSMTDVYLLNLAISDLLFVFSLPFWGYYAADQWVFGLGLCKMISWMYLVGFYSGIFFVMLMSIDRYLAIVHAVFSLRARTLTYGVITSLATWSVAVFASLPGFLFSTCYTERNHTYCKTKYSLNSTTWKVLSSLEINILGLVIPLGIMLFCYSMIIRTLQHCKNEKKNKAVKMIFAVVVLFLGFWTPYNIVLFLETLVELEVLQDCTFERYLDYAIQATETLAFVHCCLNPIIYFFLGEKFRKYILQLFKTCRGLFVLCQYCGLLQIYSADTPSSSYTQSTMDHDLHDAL
Method in brief: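 Primary calcium flux assay for CCR4 antagonism, run in the absence of serum.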

[2] = Metabolic stability in rat hepatocytes assessed as parent compound remaining at 1 uM after 60 mins by LC-MS/MS analysis; format: ADME, cell-based, Hepatocyte; details: read-out: Stability
Method in brief: (§1)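 Hepatocytes (human or rat). Compound incubated for 60 min; value is % parent remaining.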

[3] = Metabolic stability in human hepatocytes assessed as parent compound remaining at 1 uM after 60 mins by LC-MS/MS analysis; format: ADME, cell-based, Hepatocyte; details: read-out: Stability; method in brief: as §1
[4] = Clearance in rat at 0.5 mg/kg, iv; format: ADME, organism-based; details: in vivo
Method in brief: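 Rat in vivo PK. Single IV dose of 0.5 mg/kg; clearance in mL/min/kg.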

[5] = Oral bioavailability in rat at 2 mg/kg; format: ADME, organism-based; details: in vivo
Method in brief: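 Rat in vivo PK. Oral dose of 2 mg/kg; %F derived.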

Cytochrome P450 1A2 = Cytochrome P450 1A2 (Homo sapiens, UniProt P05177); experiment: Inhibition of CYP1A2 in human liver microsomes using phenacetin as substrate incubated for 20 mins in presence of NADPH by LC-MS/MS analysis; format: ADME
Chain of Cytochrome P450 1A2 (P05177 whole entry): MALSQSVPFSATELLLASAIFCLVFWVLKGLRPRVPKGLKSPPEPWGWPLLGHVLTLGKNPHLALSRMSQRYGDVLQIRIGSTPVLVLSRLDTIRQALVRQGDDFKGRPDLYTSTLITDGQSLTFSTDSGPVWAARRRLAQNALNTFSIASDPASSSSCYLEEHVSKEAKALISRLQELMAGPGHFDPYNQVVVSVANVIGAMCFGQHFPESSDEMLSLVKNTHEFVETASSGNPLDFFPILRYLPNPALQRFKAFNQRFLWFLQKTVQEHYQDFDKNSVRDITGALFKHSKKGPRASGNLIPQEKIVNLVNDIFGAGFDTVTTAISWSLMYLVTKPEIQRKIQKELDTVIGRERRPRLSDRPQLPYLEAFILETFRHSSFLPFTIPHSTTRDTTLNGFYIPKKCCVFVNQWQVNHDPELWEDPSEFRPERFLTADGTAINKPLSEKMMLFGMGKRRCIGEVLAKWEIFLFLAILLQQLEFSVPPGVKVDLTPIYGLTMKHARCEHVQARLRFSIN

Cytochrome P450 2C9 = Cytochrome P450 2C9 (Homo sapiens, UniProt P11712); experiment: Inhibition of CYP2C9 in human liver microsomes using diclofenac sodium salt as substrate incubated for 20 mins in presence of NADPH by LC-MS/MS analysis; format: ADME
Chain of Cytochrome P450 2C9 (P11712 whole entry): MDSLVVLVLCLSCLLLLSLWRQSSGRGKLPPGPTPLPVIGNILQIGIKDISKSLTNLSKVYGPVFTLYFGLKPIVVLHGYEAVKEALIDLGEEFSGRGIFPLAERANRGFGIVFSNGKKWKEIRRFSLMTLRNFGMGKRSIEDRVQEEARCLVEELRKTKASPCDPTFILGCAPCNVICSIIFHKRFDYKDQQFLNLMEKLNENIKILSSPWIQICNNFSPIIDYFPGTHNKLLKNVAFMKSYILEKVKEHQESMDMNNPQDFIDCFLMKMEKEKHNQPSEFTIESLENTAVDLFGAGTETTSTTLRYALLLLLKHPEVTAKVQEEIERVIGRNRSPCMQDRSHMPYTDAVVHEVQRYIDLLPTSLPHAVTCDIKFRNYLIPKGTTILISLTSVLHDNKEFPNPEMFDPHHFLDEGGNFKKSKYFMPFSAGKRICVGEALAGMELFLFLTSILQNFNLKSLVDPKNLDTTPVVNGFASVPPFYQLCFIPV

Cytochrome P450 2C19 = Cytochrome P450 2C19 (Homo sapiens, UniProt P33261); experiment: Inhibition of CYP2C19 in human liver microsomes using S-mephenytoin as substrate incubated for 20 mins in presence of NADPH by LC-MS/MS analysis; format: ADME
Chain of Cytochrome P450 2C19 (P33261 whole entry): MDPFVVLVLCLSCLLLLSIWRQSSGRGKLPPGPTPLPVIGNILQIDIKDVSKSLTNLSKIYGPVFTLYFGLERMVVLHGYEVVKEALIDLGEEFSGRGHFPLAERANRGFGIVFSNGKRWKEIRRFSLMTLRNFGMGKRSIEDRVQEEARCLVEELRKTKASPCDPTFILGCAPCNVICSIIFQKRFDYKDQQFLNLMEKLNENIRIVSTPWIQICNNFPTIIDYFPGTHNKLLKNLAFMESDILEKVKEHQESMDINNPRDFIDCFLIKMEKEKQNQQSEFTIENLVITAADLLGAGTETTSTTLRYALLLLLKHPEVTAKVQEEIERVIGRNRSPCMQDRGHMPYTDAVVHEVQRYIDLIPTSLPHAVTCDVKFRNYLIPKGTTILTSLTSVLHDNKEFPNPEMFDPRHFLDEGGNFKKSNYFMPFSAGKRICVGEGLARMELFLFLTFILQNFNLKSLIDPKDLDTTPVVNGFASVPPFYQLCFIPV

[6] = Volume of distribution at steady state in mouse at 0.5 mg/kg, iv; format: ADME, organism-based; details: in vivo, read-out: Vdss
[7] = AUC (0 to last) in mouse at 2 mg/kg, po; format: ADME, organism-based; parameters: dose 2 mg/kg, time 0 - last, route oral; details: in vivo
[8] = Half life in dog at 0.5 mg/kg, iv; format: ADME, organism-based, Canis lupus familiaris; details: in vivo
[9] = Oral bioavailability in dog at 2 mg/kg; format: ADME, organism-based, Canis lupus familiaris; details: in vivo
[10] = biological target: C-C chemokine receptor type 2 (Homo sapiens) (UniProt P41597); experiment: Antagonist activity at human Gi/G0-coupled […]-induced beta arrestin2 recruitment at 500 nM preincubated for 30 mins […] and measured after 90 to 180 mins by pathhunter assay
Chain of C-C chemokine receptor type 2 (Homo sapiens) (P41597 whole entry, looked up): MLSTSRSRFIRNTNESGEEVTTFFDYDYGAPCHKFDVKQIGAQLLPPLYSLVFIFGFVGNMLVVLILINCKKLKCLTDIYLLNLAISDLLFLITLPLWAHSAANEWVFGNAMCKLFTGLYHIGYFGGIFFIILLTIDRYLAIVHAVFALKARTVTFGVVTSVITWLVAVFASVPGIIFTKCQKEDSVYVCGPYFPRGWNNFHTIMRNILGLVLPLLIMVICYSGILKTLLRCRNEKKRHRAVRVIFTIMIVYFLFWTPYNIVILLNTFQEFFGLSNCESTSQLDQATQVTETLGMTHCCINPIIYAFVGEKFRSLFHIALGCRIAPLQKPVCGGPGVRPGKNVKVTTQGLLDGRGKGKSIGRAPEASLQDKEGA

[11] = biological target: C-C chemokine receptor type 5 (Homo sapiens) (UniProt P51681); experiment: Antagonist activity at human Gi/G0-coupled CCR5 receptor expressed in CHOK1 cells assessed as inhibition of CCL3-induced beta arrestin2 recruitment at 500 nM preincubated for 30 mins followed by CCL3 stimulation and measured after 90 to 180 mins by pathhunter assay; format: cell-based; details: CHO-K1
Chain of C-C chemokine receptor type 5 (Homo sapiens) (P51681 whole entry, looked up): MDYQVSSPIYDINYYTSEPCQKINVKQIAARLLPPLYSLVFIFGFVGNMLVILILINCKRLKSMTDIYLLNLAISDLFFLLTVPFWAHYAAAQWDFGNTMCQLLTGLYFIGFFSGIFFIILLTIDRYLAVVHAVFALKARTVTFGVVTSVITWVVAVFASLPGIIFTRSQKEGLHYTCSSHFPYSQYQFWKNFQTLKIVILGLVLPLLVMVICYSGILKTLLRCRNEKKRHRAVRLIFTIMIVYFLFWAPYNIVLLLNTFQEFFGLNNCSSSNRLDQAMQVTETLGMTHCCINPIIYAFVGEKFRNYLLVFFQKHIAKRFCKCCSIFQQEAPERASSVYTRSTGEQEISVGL

[12] = biological target: C-C chemokine receptor type 6 (Homo sapiens) (UniProt P51684); experiment: Antagonist activity at human Gi/G0-coupled CCR6 receptor expressed in CHOK1 cells assessed as inhibition of CCL20-induced beta arrestin2 recruitment at 500 nM preincubated for 30 mins followed by CCL20 stimulation and measured after 90 to 180 mins by pathhunter assay; format: cell-based; details: CHO-K1
Chain of C-C chemokine receptor type 6 (Homo sapiens) (P51684 whole entry): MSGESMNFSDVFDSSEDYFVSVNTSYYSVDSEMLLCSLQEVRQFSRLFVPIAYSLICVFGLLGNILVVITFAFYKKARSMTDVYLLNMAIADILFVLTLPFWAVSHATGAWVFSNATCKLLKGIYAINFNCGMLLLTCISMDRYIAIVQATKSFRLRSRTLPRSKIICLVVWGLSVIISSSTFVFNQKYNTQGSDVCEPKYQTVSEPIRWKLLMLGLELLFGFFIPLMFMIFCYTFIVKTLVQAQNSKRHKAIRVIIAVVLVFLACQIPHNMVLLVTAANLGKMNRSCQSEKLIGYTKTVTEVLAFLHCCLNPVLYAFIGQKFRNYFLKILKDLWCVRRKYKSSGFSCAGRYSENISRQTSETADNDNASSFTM

[13] = biological target: C-C chemokine receptor type 8 (Homo sapiens) (UniProt P51685); experiment: Antagonist activity at human CCR8 receptor assessed as inhibition of CCL1-induced beta arrestin2 recruitment at 500 nM preincubated for 30 mins followed by CCL1 stimulation and measured after 90 to 180 mins by pathhunter assay
Chain of C-C chemokine receptor type 8 (Homo sapiens) (P51685 whole entry): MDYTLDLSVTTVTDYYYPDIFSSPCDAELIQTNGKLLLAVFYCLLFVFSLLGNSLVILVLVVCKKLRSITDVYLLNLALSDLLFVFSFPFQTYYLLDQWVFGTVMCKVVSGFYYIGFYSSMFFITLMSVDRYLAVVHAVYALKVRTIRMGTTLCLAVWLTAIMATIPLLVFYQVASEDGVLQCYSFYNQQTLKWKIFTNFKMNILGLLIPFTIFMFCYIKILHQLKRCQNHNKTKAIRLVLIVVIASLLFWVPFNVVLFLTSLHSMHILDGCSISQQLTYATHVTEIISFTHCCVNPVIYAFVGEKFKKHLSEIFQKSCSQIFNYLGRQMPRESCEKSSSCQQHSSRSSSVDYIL

[14] = biological target: C-C chemokine receptor type 9 (Homo sapiens) (UniProt P51686); experiment: Antagonist activity at human Gi/G0-coupled CCR9 receptor expressed in CHOK1 cells assessed as inhibition of CCL25-induced beta arrestin2 recruitment at 500 nM preincubated for 30 mins followed by CCL25 stimulation and measured after 90 to 180 mins by pathhunter assay; format: cell-based; details: CHO-K1
[15] = biological target: CX3C chemokine receptor 1 (Homo sapiens) (UniProt P49238); experiment: Antagonist activity at human Gi/G0-coupled CX3CR1 expressed in CHOK1 cells assessed as inhibition of CX3CL1-induced beta arrestin2 recruitment at 500 nM preincubated for 30 mins followed by CX3CL1 stimulation and measured after 90 to 180 mins by pathhunter assay; format: cell-based; details: CHO-K1
Chain of CX3C chemokine receptor 1 (Homo sapiens) (P49238 whole entry): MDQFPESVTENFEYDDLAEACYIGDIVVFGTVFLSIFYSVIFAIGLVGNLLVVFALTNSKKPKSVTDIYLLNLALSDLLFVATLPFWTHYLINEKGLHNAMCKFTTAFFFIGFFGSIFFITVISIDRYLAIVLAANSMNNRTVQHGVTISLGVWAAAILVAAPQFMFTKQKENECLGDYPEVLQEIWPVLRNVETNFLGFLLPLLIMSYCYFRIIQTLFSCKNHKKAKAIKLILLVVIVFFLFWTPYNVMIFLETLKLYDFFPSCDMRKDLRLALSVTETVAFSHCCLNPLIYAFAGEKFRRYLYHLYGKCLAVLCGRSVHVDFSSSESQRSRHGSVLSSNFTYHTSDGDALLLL

[16] = biological target: C-X-C chemokine receptor type 2 (Homo sapiens) (UniProt P25025); experiment: Antagonist activity at human Gi/G0-coupled CXCR2 assessed as inhibition of CXCL8-induced beta arrestin2 recruitment at 500 nM preincubated for 30 mins followed by CXCL8 stimulation and measured after 90 to 180 mins by pathhunter assay
Chain of C-X-C chemokine receptor type 2 (Homo sapiens) (P25025 whole entry): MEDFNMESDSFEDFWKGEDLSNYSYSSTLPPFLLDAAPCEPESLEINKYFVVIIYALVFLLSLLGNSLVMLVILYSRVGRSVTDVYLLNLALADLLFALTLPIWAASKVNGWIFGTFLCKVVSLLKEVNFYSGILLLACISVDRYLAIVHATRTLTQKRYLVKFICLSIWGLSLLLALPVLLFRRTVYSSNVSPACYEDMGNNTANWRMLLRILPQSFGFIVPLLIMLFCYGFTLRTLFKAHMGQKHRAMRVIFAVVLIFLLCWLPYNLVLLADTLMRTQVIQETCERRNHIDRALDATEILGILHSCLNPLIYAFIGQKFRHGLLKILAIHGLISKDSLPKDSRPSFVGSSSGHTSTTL

[17] = biological target: C-X-C chemokine receptor type 3 (Homo sapiens) (UniProt P49682); experiment: Antagonist activity at human Gi/G0-coupled CXCR3 assessed as inhibition of CXCL11-induced beta arrestin2 recruitment at 500 nM preincubated for 30 mins followed by CXCL11 stimulation and measured after 90 to 180 mins by pathhunter assay
Chain of C-X-C chemokine receptor type 3 (Homo sapiens) (P49682 whole entry): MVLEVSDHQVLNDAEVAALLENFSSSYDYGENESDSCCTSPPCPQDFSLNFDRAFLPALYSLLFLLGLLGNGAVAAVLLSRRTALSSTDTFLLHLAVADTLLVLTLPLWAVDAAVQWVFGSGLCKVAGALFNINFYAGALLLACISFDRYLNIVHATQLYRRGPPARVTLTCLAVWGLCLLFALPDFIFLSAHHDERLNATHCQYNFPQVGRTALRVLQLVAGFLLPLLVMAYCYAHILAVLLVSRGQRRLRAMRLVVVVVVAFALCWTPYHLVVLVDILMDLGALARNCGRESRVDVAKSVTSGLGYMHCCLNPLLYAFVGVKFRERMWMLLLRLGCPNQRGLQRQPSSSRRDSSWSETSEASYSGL

[18] = biological target: C-X-C chemokine receptor type 4 (Homo sapiens) (UniProt P61073); experiment: Antagonist activity at human Gi/G0-coupled CXCR4 assessed as inhibition of CXCL12-induced beta arrestin2 recruitment at 500 nM preincubated for 30 mins followed by CXCL12 stimulation and measured after 90 to 180 mins by pathhunter assay
Chain of C-X-C chemokine receptor type 4 (Homo sapiens) (P61073 whole entry): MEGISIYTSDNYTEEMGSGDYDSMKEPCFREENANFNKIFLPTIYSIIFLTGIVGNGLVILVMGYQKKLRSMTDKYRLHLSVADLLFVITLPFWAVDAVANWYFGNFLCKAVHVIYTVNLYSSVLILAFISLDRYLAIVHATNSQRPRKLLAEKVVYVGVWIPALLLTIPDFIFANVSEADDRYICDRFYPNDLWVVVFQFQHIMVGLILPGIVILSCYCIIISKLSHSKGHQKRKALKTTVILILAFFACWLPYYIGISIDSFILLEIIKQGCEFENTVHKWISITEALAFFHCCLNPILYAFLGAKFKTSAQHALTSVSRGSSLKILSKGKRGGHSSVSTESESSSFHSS

[19] = biological target: C-X-C chemokine receptor type 5 (Homo sapiens) (UniProt P32302); experiment: Antagonist activity at human Gi/G0-coupled CXCR5 assessed as inhibition of CXCL13-induced beta arrestin2 recruitment at 500 nM preincubated for 30 mins followed by CXCL13 stimulation and measured after 90 to 180 mins by pathhunter assay
Chain of C-X-C chemokine receptor type 5 (Homo sapiens) (P32302 whole entry): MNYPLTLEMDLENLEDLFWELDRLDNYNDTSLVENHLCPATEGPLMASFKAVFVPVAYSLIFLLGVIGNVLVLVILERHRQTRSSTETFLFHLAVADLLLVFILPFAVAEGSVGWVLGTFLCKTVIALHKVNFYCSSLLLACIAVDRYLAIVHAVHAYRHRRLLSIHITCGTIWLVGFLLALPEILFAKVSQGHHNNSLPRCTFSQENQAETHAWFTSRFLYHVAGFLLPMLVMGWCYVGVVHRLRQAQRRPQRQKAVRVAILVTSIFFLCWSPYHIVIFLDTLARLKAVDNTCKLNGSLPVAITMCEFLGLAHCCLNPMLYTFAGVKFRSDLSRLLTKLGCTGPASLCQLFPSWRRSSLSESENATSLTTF

CT26 = experiment: Antitumor activity against mouse CT26 cells allografted in Balb/c mouse assessed as reduction in tumour volume at 50 mg/kg, po qd for 28 days starting from 3 days post inoculation measured twice weekly in presence of checkpoint inhibitor anti-PD-L1; format: functional, organism-based
Panc02 = experiment: Antitumor activity against mouse Panc02 cells allografted in C57BL/6 mouse assessed as reduction in tumor growth at 50 mg/kg, po qd for 38 days in presence of anti-CTLA-4; format: functional, organism-based
Method in brief: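 Pan02-OVA syngeneic tumor model. Compound given 50 mg/kg PO QD on a therapeutic schedule, alone or combined with anti-CTLA-4 antibody; tumor growth tracked. Groups compared by two-tailed t-test.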

Cytochrome P450 = experiment: Induction of CYP450 (unknown origin); format: ADME, protein assay; details: human

IC50 [1]: 0.022 µM | remaining at 1 h, 1 µM [2]: 73% | remaining at 1 h, 1 µM [3]: 91% | clearance [4]: 47.6 mL/min/kg | bioavailability [5]: 49% | IC50 (Cytochrome P450 1A2): > 40 µM | IC50 (Cytochrome P450 2C9): > 40 µM | IC50 (Cytochrome P450 2C19): > 40 µM | Vd [6]: 5.2 L/kg | AUC(0-t) [7]: 751 ng·h/mL | half-life [8]: 12.7 h | bioavailability [9]: 44% | Activity [10]: inactive | Activity [11]: inactive | Activity [12]: inactive | Activity [13]: inactive | Activity [14]: inactive | Activity [15]: inactive | Activity [16]: inactive | Activity [17]: inactive | Activity [18]: inactive | Activity [19]: inactive | Activity (Cytochrome P450): Not Active
SMILES: C[C@H](c1ccc(Cl)cc1Cl)n1nc(C#N)c2ncc(N3CC([C@H]4CCCN(CCO)C4)C3)nc21
Activity (CT26): Active | Activity (Panc02): Active

From ChEMBL document CHEMBL4627411, “Novel Piperidinyl-Azetidines as Potent and Selective CCR4 Antagonists Elicit Antitumor Response as a Single Agent and in Combination with Checkpoint Inhibitors” (J Med Chem, 2020)
